According to ChEMBL document CHEMBL3244429, “Antischistosomal effects of 5-(2,4,5-trichlorophenyl)hydantoin and related compounds” (J Med Chem, 1977):

Columns and labels:
[1] = Toxicity in mouse po dosed through diet for 14 days; format: organism-based; details: in vivo
Summary of the method: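 Mice infected with a Puerto Rican strain of *Schistosoma mansoni*; drug mixed into a powdered diet and fed orally for 14 days; doses expressed as mg/kg per day.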

Schistosoma mansoni [2] = assay: Antischistosomal activity against Schistosoma mansoni Puerto Rican infected mouse assessed as reduction in live schistosomes at 140 mg/kg/day, through diet for 14 days; format: functional; details: 336 h
Summary of the method: (§1)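 Mice carrying a Puerto Rican strain of S. mansoni received drug mixed into a powdered diet for 14 days, with dose expressed as mg/kg per day. The read-out was the reduction in live schistosomes in the infected mice.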

Schistosoma mansoni [3] = assay: Antischistosomal activity against Schistosoma mansoni Puerto Rican infected mouse assessed as infected mouse at 140 mg/kg/day, through diet for 14 days; format: functional; summary of the method: as §1
Schistosoma mansoni [4] = assay: Antischistosomal activity against Schistosoma mansoni Puerto Rican infected mouse assessed as reduction in live schistosomes at 329 mg/kg/day, through diet for 14 days; format: functional; details: 336 h; summary of the method: as §1
Schistosoma mansoni [5] = assay: Antischistosomal activity against Schistosoma mansoni Puerto Rican infected mouse assessed as infected mouse at 329 mg/kg/day, through diet for 14 days; format: functional; summary of the method: as §1
Schistosoma mansoni [6] = assay: Antischistosomal activity against Schistosoma mansoni Puerto Rican infected mouse assessed as reduction in live schistosomes at 305 mg/kg/day, through diet for 14 days; format: functional; details: 336 h; summary of the method: as §1
Schistosoma mansoni [7] = assay: Antischistosomal activity against Schistosoma mansoni Puerto Rican infected mouse assessed as infected mouse at 305 mg/kg/day, through diet for 14 days; format: functional; summary of the method: as §1
Schistosoma mansoni [8] = assay: Antischistosomal activity against Schistosoma mansoni Puerto Rican infected mouse assessed as infected mouse at 336 mg/kg/day, through diet for 14 days; format: functional; summary of the method: as §1
Schistosoma mansoni [9] = assay: Antischistosomal activity against Schistosoma mansoni Puerto Rican infected mouse assessed as reduction in live schistosomes at 336 mg/kg/day, through diet for 14 days; format: functional; details: 336 h; summary of the method: as §1
Schistosoma mansoni [10] = assay: Antischistosomal activity against Schistosoma mansoni Puerto Rican infected mouse assessed as infected mouse at 249 mg/kg/day, through diet for 14 days; format: functional; summary of the method: as §1
Schistosoma mansoni [11] = assay: Antischistosomal activity against Schistosoma mansoni Puerto Rican infected mouse assessed as reduction in live schistosomes at 249 mg/kg/day, through diet for 14 days; format: functional; details: 336 h; summary of the method: as §1
Schistosoma mansoni [12] = assay: Antischistosomal activity against Schistosoma mansoni Puerto Rican infected mouse assessed as infected mouse at 288 mg/kg/day, through diet for 14 days; format: functional; summary of the method: as §1
Schistosoma mansoni [13] = assay: Antischistosomal activity against Schistosoma mansoni Puerto Rican infected mouse assessed as reduction in live schistosomes at 288 mg/kg/day, through diet for 14 days; format: functional; details: 336 h; summary of the method: as §1
Schistosoma mansoni [14] = assay: Antischistosomal activity against Schistosoma mansoni Puerto Rican infected mouse assessed as reduction in live schistosomes at 314 mg/kg/day, through diet for 14 days; format: functional; details: 336 h; summary of the method: as §1
Schistosoma mansoni [15] = assay: Antischistosomal activity against Schistosoma mansoni Puerto Rican infected mouse assessed as infected mouse at 314 mg/kg/day, through diet for 14 days; format: functional; summary of the method: as §1
Schistosoma mansoni [16] = assay: Antischistosomal activity against Schistosoma mansoni Puerto Rican infected mouse assessed as infected mouse at 146 mg/kg/day, through diet for 14 days; format: functional; summary of the method: as §1
Schistosoma mansoni [17] = assay: Antischistosomal activity against Schistosoma mansoni Puerto Rican infected mouse assessed as reduction in live schistosomes at 146 mg/kg/day, through diet for 14 days; format: functional; details: 336 h; summary of the method: as §1
Schistosoma mansoni [18] = assay: Antischistosomal activity against Schistosoma mansoni Puerto Rican infected mouse assessed as reduction in live schistosomes at 78 mg/kg/day, through diet for 14 days; format: functional; details: 336 h; summary of the method: as §1
Schistosoma mansoni [19] = assay: Antischistosomal activity against Schistosoma mansoni Puerto Rican infected mouse assessed as infected mouse at 78 mg/kg/day, through diet for 14 days; format: functional; summary of the method: as §1
Schistosoma mansoni [20] = assay: Antischistosomal activity against Schistosoma mansoni Puerto Rican infected mouse assessed as reduction in live schistosomes at 302 mg/kg/day, through diet for 14 days; format: functional; details: 336 h; summary of the method: as §1
Schistosoma mansoni [21] = assay: Antischistosomal activity against Schistosoma mansoni Puerto Rican infected mouse assessed as infected mouse at 302 mg/kg/day, through diet for 14 days; format: functional; summary of the method: as §1
Schistosoma mansoni [22] = assay: Antischistosomal activity against Schistosoma mansoni Puerto Rican infected mouse assessed as infected mouse at 200 mg/kg/day, through gavage for 5 days; format: functional
Schistosoma mansoni [23] = assay: Antischistosomal activity against Schistosoma mansoni Puerto Rican infected mouse assessed as reduction in live schistosomes at 269 mg/kg/day, through diet for 14 days; format: functional; details: 336 h; summary of the method: as §1
Schistosoma mansoni [24] = assay: Antischistosomal activity against Schistosoma mansoni Puerto Rican infected mouse assessed as infected mouse at 100 mg/kg/day, through gavage for 10 days; format: functional
Schistosoma mansoni [25] = assay: Antischistosomal activity against Schistosoma mansoni Puerto Rican infected mouse assessed as infected mouse at 269 mg/kg/day, through diet for 14 days; format: functional; summary of the method: as §1
Schistosoma mansoni [26] = assay: Antischistosomal activity against Schistosoma mansoni Puerto Rican infected mouse assessed as reduction in live schistosomes at 200 mg/kg/day, through gavage for 5 days; format: functional; details: po, 120 h
Schistosoma mansoni [27] = assay: Antischistosomal activity against Schistosoma mansoni Puerto Rican infected mouse assessed as reduction in live schistosomes at 100 mg/kg/day, through gavage for 10 days; format: functional; details: po, 240 h

With `CCN(CC)CCNc1ccc(C)c2sc3ccccc3c(=O)c12.Cl` [LUCANTHONE HYDROCHLORIDE] the MTD at 336 h [1] was 140 mg/kg, the inhibition in vivo at 140 mg/kg/day (Schistosoma mansoni [2]) was 71% and the Activity (Schistosoma mansoni [3]) was 90%.
Compound `O=C1NC(=O)C(c2ccc(Cl)c(Cl)c2)N1` (stereo not drawn) has an inhibition in vivo at 329 mg/kg/day (Schistosoma mansoni [4]) of 0% and an Activity (Schistosoma mansoni [5]) of 100%.
Compound `O=C1NC(=O)C(c2c(Cl)ccc(Cl)c2Cl)N1` (stereo not drawn) has an inhibition in vivo at 305 mg/kg/day (Schistosoma mansoni [6]) of 0% and an Activity (Schistosoma mansoni [7]) of 100%.
`CN1C(=O)C(c2cc(Cl)c(Cl)cc2Cl)N(C)C1=O` (stereo not drawn) showed an Activity (Schistosoma mansoni [8]) of 83% and an inhibition in vivo at 336 mg/kg/day (Schistosoma mansoni [9]) of 88%.
Compound `O=C1NCCN1c1ncc([N+](=O)[O-])s1` [NIRIDAZOLE] has an Activity (Schistosoma mansoni [10]) of 17% and an inhibition in vivo at 249 mg/kg/day (Schistosoma mansoni [11]) of 99%.
With `C[N+](C)(C)CCCN1C(=O)NC(c2cc(Cl)c(Cl)cc2Cl)C1=O.[I-]` (stereo not drawn) the Activity (Schistosoma mansoni [12]) was 100% and the inhibition in vivo at 288 mg/kg/day (Schistosoma mansoni [13]) was 13%.
Compound `CC1(c2ccc([N+](=O)[O-])cc2)NC(=O)NC1=O` (stereo not drawn) has an inhibition in vivo at 314 mg/kg/day (Schistosoma mansoni [14]) of 0% and an Activity (Schistosoma mansoni [15]) of 100%.
With `O=C1NC(c2cc(Cl)c(Cl)cc2Cl)C(=O)N1CO` (stereo not drawn) the Activity (Schistosoma mansoni [16]) was 100% and the inhibition in vivo at 146 mg/kg/day (Schistosoma mansoni [17]) was 0%.
`CN(C)CCCN1C(=O)NC(c2cc(Cl)c(Cl)cc2Cl)C1=O` (stereo not drawn) showed an MTD at 336 h [1] of 78 mg/kg, an inhibition in vivo at 78 mg/kg/day (Schistosoma mansoni [18]) of 0% and an Activity (Schistosoma mansoni [19]) of 100%.
For `O=C1NC(=O)C(c2ccc(Cl)cc2Cl)N1` (stereo not drawn), the inhibition in vivo at 302 mg/kg/day (Schistosoma mansoni [20]) was 36% and the Activity (Schistosoma mansoni [21]) was 100%.
With `O=C1[N-]C(=O)C(c2cc(Cl)c(Cl)cc2Cl)N1.[Na+]` (stereo not drawn) the Activity (Schistosoma mansoni [22]) was 100%, the inhibition in vivo at 269 mg/kg/day (Schistosoma mansoni [23]) was 65% and the Activity (Schistosoma mansoni [24]) was 100%. It also gave an Activity (Schistosoma mansoni [25]) of 100%, an inhibition in vivo at 200 mg/kg/day (Schistosoma mansoni [26]) of 86% and an inhibition in vivo at 100 mg/kg/day (Schistosoma mansoni [27]) of 76%.
